High-throughput results as filed in PubChem BioAssay.
In the library only some 0.55% were active in any assay of this set; here they are far more common.
ABCB1 block: inhibitors of human ABCB1 transporter, ABCG2 counter-screen; inhibition, % at 6.6 µM; hit rate 0.067% among 190,000; CCRF-Adr cells, JC-1 efflux, flow cytometry; AID 1326; P08183; in the data active = inhibition above about 40%;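 also: higher value means more JC-1 retained so stronger ABCB1 efflux block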
ABCB6 inh 2: inhibitors of human ABC transporter ABCB6; Q9NP58; K562-ABCB6 porphyrin accumulation, flow cytometry, 1 h; hits give low values; fluorescence ratio to DMSO, % at 10 µM; hit rate 0.19% among 360,000; AID 602162;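 active = fluorescence ratio to DMSO below 75%, the collection mean minus 3 SD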;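 also: signal is porphyrin accumulated inside mitochondria; lower ratio means ABCB6 inhibition with less porphyrin fluorescence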
Target sequence (Q9NP58 whole entry, looked up): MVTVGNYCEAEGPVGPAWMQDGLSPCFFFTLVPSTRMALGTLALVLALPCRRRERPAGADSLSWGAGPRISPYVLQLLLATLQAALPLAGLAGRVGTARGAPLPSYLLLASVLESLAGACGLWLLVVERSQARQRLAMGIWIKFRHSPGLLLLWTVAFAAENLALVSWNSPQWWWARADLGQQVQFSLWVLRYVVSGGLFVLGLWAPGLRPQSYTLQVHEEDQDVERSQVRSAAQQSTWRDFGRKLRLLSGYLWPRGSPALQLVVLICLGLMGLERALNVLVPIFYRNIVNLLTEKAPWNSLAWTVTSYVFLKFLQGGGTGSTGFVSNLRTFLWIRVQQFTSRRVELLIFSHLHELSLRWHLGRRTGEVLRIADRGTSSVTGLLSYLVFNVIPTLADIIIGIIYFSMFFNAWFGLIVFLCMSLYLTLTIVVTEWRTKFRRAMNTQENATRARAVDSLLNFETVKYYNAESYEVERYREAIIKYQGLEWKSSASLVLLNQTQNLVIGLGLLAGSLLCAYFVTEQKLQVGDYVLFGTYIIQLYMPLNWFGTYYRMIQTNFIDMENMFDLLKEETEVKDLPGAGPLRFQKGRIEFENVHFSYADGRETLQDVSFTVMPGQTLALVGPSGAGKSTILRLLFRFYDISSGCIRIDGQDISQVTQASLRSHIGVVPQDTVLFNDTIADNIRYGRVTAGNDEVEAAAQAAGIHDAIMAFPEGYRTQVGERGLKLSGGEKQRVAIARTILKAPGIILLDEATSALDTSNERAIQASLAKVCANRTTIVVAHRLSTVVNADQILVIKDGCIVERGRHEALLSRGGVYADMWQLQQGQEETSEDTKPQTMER
HSV augment: HSV replication enhancement | AID 1956 | hit rate 0.005% among 220,000 | maximum fold increase | HSV replication augmentation in cells, fold increase; in the data active = maximum fold increase above about 1.5; tested in PC3 cells
p97 ATPase inh: blocks human p97 ATPase activity | inhibition, % at 8 µM | AID 1481 | recombinant p97 ATPase, Kinase-Glo ATP luminescence, 3 h | hit rate 0.42% among 220,000 | P55072; in the data active = inhibition above about 15%
Rad51 HR inh: Rad51 (human) homologous recombination inhibition. hRad51 DNA strand exchange, fluorescence dequenching. hit rate 0.085% among 200,000. inhibition, % at 10 µM. AID 1385;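 active = inhibition above 40% at the single screening dose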
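Material: hRad51 filaments on single-stranded DNA; Reagent: Donor/quencher-labelled 47-bp dsDNA substrate; Compound: 10 µM final, single point; Schedule: 37 °C 15-min filament assembly, 30-min compound preincubation, 15-min exchange; Technique: FRET fluorescence, excitation 485 nm, emission 520 nm; Benchmarks: control wells and blank wells on each plate.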
ABCG2 block: inhibitors of human ABCG2 transporter, ABCB1 counter-screen. hit rate 0.1% among 190,000. IgMXP3 cells, JC-1 efflux, flow cytometry. Q9UNQ0. AID 1325. inhibition, % at 6.6 µM;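 active = inhibition above 80%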
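Measure – % inhibition of efflux relative to nicardipine and DMSO · Test system – ABCG2 IgMXP3 and barcoded ABCB1 CCRF-Adr cell mix · Control set – nicardipine as high control, DMSO as low control · Compound – one concentration, 6.6 µM final · Signal – flow cytometry of retained JC-1 fluorescence · Timing – 10 min exposure at 25 °C with rotation, no wash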
p97 inh conf: confirmation of human p97 ATPase inhibitors; recombinant p97 ATPase, Kinase-Glo ATP luminescence; hit rate 44% among 760; shares compounds with p97 ATPase inh; inhibition, % at 8 µM;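 active = percent inhibition of p97 ATPase above a set limit, the primary screen's mean plus 3 SD, cut at about 15% in these data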
Numbers stand for hits; - = inactive; . = not tested or not shown.

SMILES	ABCB1 block	ABCB6 inh 2	HSV augment	p97 ATPase inh	Rad51 HR inh	ABCG2 block	p97 inh conf
Cn1cccc1/C=C1\SC(=Nc2cccc(O)c2)NC1=O	.	-	-	16	-	.	-
CCOC(=O)c1c(-c2ccccc2)csc1N1C(=O)Nc2ccccc2N1O	-	-	-	18	-	-	21
O=C(Cn1c(-c2ccccc2)noc1=O)Nc1ccc(N2CCCCCC2)cc1	-	-	-	16	-	-	-
COc1ccc(NC(=O)N(CCCN(C)C)Cc2cc3cc(OC)ccc3[nH]c2=O)cc1	-	-	-	-	.	-	.
O=C(O)c1ccccc1SCC(=O)N1c2ccccc2Sc2ccccc21	-	-	-	66	-	-	-
COc1ccc(-c2ccc(C(=O)NCc3ccc(F)c(F)c3)c3occc23)c(C)c1	.	-	.	.	.	.	.
COC(=O)c1c(-c2ccccc2)csc1N1C(=O)Nc2ccccc2N1O	-	-	-	15	-	-	23
O=C1NN(c2ccc(F)c(Cl)c2)C(=O)/C1=C\c1cccc(OC(=O)c2cccs2)c1	-	-	-	16	-	-	-
Cc1ccc2[nH]c(=O)c(CN(CCCN(C)C)C(=O)Nc3ccc(F)cc3)cc2c1	-	-	-	16	-	-	-
COc1cccc(-c2cc3nc(NCc4ccc(C)cc4C)n(C)c(=O)c3s2)c1	.	-	.	.	.	.	.
CC(C)(C)c1ccc(C(O)c2ncc(-c3ccccc3F)[nH]2)cc1 (centres undefined)	.	-	.	.	.	.	.
COc1ccccc1Nc1nnc(SCc2nnc(-c3cc(OC)c(OC)c(OC)c3)o2)s1	-	-	-	-	-	-	.
COc1ccccc1C(=O)N/C(=C\c1ccc(Br)cc1)C(=O)NCCC(=O)O	-	-	-	16	-	-	-
S=c1[nH]nc(-c2ccccc2)n1/N=C/C=C/c1ccco1	-	-	-	-	-	-	.
O=C(O)c1ccccc1SCC(=O)N1CCCCC1	-	-	-	-	-	-	.
COC(=O)CC1Sc2ccccc2NC1=O (centres undefined)	-	-	-	16	-	-	-
CC(C)C[C@@H](CNCC(=O)[C@H](CC(C)C)NC(=O)c1[nH]cnc1C(=O)N[C@@H](C)CN)NC(=O)c1nc[nH]c1C(=O)N[C@@H](CC(=O)O)C(=O)O	.	-	.	.	.	.	.
CC(C)N(CC(N)=O)C(=O)Cc1coc2cc3c(cc12)CCC3	-	-	-	26	-	-	-
COC(=O)c1ccccc1NC(=O)CCCOc1cc(=O)n(C)c2ccccc12	.	-	.	.	.	.	.
COC(=O)c1sc(-c2cccs2)cc1NC(=O)/C=C/C(=O)O	.	-	-	25	-	.	23
Oc1ccccc1-c1nnc(SCCN2CCOCC2)n1Cc1ccccc1	-	-	-	15	-	-	-
COc1cc(NC(=O)CCc2nnc3ccc(N4CCC(C)CC4)nn23)cc(OC)c1	.	-	.	.	.	.	.
COc1ccc(C(=O)OCC(=O)Nc2cccc(S(=O)(=O)NC3=NCCCCC3)c2)cc1[N+](=O)[O-]	.	-	.	.	.	.	.
Cc1ccccc1-c1csc(C(O)c2ccccc2)n1 (centres undefined)	.	-	.	.	.	.	.
COc1cccc(N2CCN(C(=O)CCCCCNc3nc(=S)[nH]c4ccccc34)CC2)c1	-	-	-	-	-	-	.
SMILES	ABCB1 block	ABCB6 inh 2	HSV augment	p97 ATPase inh	Rad51 HR inh	ABCG2 block	p97 inh conf
CSCCC(NS(=O)(=O)c1ccc(Cl)cc1)C(=O)OCC(=O)NC12CC3CC(CC(C3)C1)C2 (centres undefined)	-	-	-	22	-	-	-
Cc1ccc(N(Cc2ccccc2F)S(C)(=O)=O)c(C)c1	-	-	-	-	.	-	.
Cn1cccc1/C=C1\SC(=Nc2ccc(O)cc2)NC1=O	.	-	-	16	-	.	23
O=C(C#Cc1cccc([N+](=O)[O-])c1)c1ccccc1	-	-	-	21	-	-	25
COc1ccccc1C(=O)N/C(=C\c1ccc(Br)cc1)C(=O)NCC(=O)O	-	-	-	-	-	-	.
Cc1cc(/C=C2\SC(=S)NC2=O)c(C)n1-c1ccc(O)cc1	.	-	-	56	-	.	-
Cc1n[nH]c(C)c1S(=O)(=O)N1CCc2ccccc2C1	.	-	.	.	.	.	.
Cc1ccccc1Cc1c(C)nc2c(C(=O)N3CCN(Cc4ccc5c(c4)OCO5)CC3)cnn2c1C	.	-	-	-	-	.	.
COc1ccc(CC(N)c2csc(NC(=O)c3ccc(OC)cc3)n2)cc1 (centres undefined)	.	-	.	.	.	.	.
COc1ccc(-c2nc(-c3cccs3)c(-c3cccs3)[nH]2)cc1O	-	-	-	15	-	-	26
O=C(Nc1ccc(Br)c2ccccc12)c1ccc2ccccc2c1O	.	-	-	19	-	.	24
CC(O)(c1ccccc1)c1nc(-c2ccncc2)cs1 (centres undefined)	.	-	.	.	.	.	.
Cn1cc([N+](=O)[O-])c(C(=O)Nc2nccs2)n1	-	-	-	17	-	-	-
COC(=O)c1c(N2C(=O)Nc3ccccc3N2O)sc2c1CCCC2	-	-	-	-	-	-	.
O=C(Nc1ccc(NC(=O)C2CC2)cn1)c1ccccc1	.	-	.	.	.	.	.
O=C(C=CC(=O)OC1CCCCC1)OC1CCCCC1	.	-	.	.	.	.	.
C[C@@H]1CN([C@@H](C)CO)C(=O)CCCn2nncc2CO[C@H]1CN(C)C(=O)c1ccncc1	.	-	.	.	.	.	.
OCCc1ccc(NCCc2cccs2)cc1	.	-	.	.	.	.	.
CCOC(=O)C1CCCN(C(=O)c2cccnc2Oc2ccccc2)CC1 (centres undefined)	.	-	.	.	.	.	.
CS(=O)(=O)n1nc(-c2ccc(Cl)cc2)nc1N	-	-	-	-	-	-	.
CCN1C(=O)c2ccc(-c3nc4ccccc4c(=O)o3)cc2C1=O	-	-	.	24	.	-	-
CCOC(=O)C1=C(C)NC(C)=C(C(=O)OCC)C1C(=O)OCC(N)=O	-	-	-	-	-	-	.
Cn1nc(-c2ccc(Cl)cc2)nc2c(=O)n(C)c(=O)nc1-2	-	.	-	38	-	-	41
Cc1ccc(S(=O)(=O)N2CCN(C(=O)CN3CCOCC3)C2c2ccccc2)cc1 (centres undefined)	-	-	-	-	-	-	.
O=C1NCCCCC1NC1CC(=O)N(c2ccccc2)C1=O (centres undefined)	-	-	-	17	-	-	-
SMILES	ABCB1 block	ABCB6 inh 2	HSV augment	p97 ATPase inh	Rad51 HR inh	ABCG2 block	p97 inh conf
CCCS(=O)(=O)NC(=O)C1(C)CCN(C(=O)/C=C/c2ccccc2)C1 (centres undefined)	.	-	.	.	.	.	.
Cc1ccc(Cl)cc1N1CCN(C(=O)CNC(=O)c2ccc(Br)o2)CC1	.	-	.	.	.	.	.
COc1ccc(Nc2nc3ccccc3nc2NS(=O)(=O)c2cccs2)c(OC)c1	.	-	-	24	-	.	29
Cc1cc(-c2n[nH]c(=S)n2/N=C/C=C/c2ccco2)n[nH]1	.	-	-	24	.	.	-
S=c1[nH]nc(-c2ccc(Cl)cc2)n1/N=C/C=C/c1ccco1	.	-	-	16	.	.	-
O=C(O)c1ccc(-c2nc(-c3ccccc3)c(-c3cccs3)[nH]2)cc1	.	-	-	-	-	.	.
